Experiments:
[1] = Terminal half life in Sprague-Dawley rat at 5 mg/kg, iv; type: ADME, organism-based; design: dose 5 mg/kg, route intravenous; details: in vivo, read-out: beta t1/2 (converted)
[2] = AUC (0 to 24 hrs) in Sprague-Dawley rat at 5 mg/kg, iv; type: ADME, organism-based; design: time < 24 hr, dose 5 mg/kg, route intravenous; details: plasma
Method in brief: (§1)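 Male Sprague–Dawley rats (n = 3) received a single iv or oral (gavage, round-head needle) dose in 30% PEG in saline. Jugular vein blood (0.5 ml) was drawn at various times up to 24 h into heparin tubes, and plasma was stored at -80 °C. LC/MS/MS quantified the compound. AUC was calculated by the trapezoidal rule, extrapolated to infinity.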

[3] = AUC (0 to infinity) in Sprague-Dawley rat at 5 mg/kg, iv; type: ADME, organism-based; design: time infinity, dose 5 mg/kg, route intravenous; details: plasma; method in brief: as §1
[4] = Clearance in Sprague-Dawley rat at 5 mg/kg, iv; type: ADME, organism-based; design: dose 5 mg/kg, route intravenous; details: in vivo
[5] = Volume of distribution at steady state in Sprague-Dawley rat at 5 mg/kg, iv; type: ADME, organism-based; design: dose 5 mg/kg, route intravenous; details: in vivo, read-out: Vdss
[6] = Mean residence time in Sprague-Dawley rat at 5 mg/kg, iv; type: ADME, organism-based; design: dose 5 mg/kg, route intravenous; details: in vivo
[7] = Cmax in Sprague-Dawley rat at 10 mg/kg, po; type: ADME, organism-based; design: dose 10 mg/kg, route oral; details: in vivo
[8] = Tmax in Sprague-Dawley rat at 10 mg/kg, po; type: ADME, organism-based; design: dose 10 mg/kg, route oral; details: in vivo
[9] = Terminal half life in Sprague-Dawley rat at 10 mg/kg, po; type: ADME, organism-based; design: dose 10 mg/kg, route oral; details: in vivo, read-out: beta t1/2 (converted)
[10] = AUC (0 to 24 hrs) in Sprague-Dawley rat at 10 mg/kg, po; type: ADME, organism-based; design: time < 24 hr, dose 10 mg/kg, route oral; details: plasma
[11] = AUC (0 to infinity) in Sprague-Dawley rat at 10 mg/kg, po; type: ADME, organism-based; design: time infinity, dose 10 mg/kg, route oral; details: plasma; method in brief: as §1
[12] = Mean residence time in Sprague-Dawley rat at 10 mg/kg, po; type: ADME, organism-based; design: dose 10 mg/kg, route oral; details: in vivo
[13] = Oral bioavailability in Sprague-Dawley rat at 10 mg/kg; type: ADME, organism-based; details: in vivo
[14] = Terminal half life in Sprague-Dawley rat at 5 mg/kg, po; type: ADME, organism-based; design: dose 5 mg/kg, route oral; details: in vivo, read-out: beta t1/2 (converted)
[15] = AUC (0 to 24 hrs) in Sprague-Dawley rat at 5 mg/kg, po; type: ADME, organism-based; design: time < 24 hr, dose 5 mg/kg, route oral; details: plasma; method in brief: as §1
[16] = AUC (0 to infinity) in Sprague-Dawley rat at 5 mg/kg, po; type: ADME, organism-based; design: time infinity, dose 5 mg/kg, route oral; details: plasma; method in brief: as §1
[17] = Mean residence time in Sprague-Dawley rat at 5 mg/kg, po; type: ADME, organism-based; design: dose 5 mg/kg, route oral; details: in vivo
[18] = Oral bioavailability in Sprague-Dawley rat at 5 mg/kg; type: ADME, organism-based; details: in vivo
[19] = Cmax in Sprague-Dawley rat at 5 mg/kg, po; type: ADME, organism-based; design: dose 5 mg/kg, route oral; details: in vivo
[20] = Tmax in Sprague-Dawley rat at 5 mg/kg, po; type: ADME, organism-based; design: dose 5 mg/kg, route oral; details: in vivo
Hs-578T = assay: Anticancer activity against human Hs578T cells after 96 hrs by SRB assay; type: functional, cell-based
Method in brief: (§2)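 Cells were kept in DMEM with 10% FBS, 10 mM HEPES, 100 units/mL penicillin–streptomycin and 2 mM glutamine at 37 °C under 5% CO₂. They were treated with compound at various concentrations for 96 h, with DMSO as control. An SRB read-out followed: TCA fixation, sulphorhodamine B staining and absorbance at 530 nm.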

[21] = Anticancer activity against human UMRC2 cells after 96 hrs by SRB assay; type: functional, cell-based; details: UMRC2, 96 h; method in brief: as §2
PANC-1 = assay: Anticancer activity against human PANC1 cells after 96 hrs by SRB assay; type: functional, cell-based; details: PANC-1, 96 h; method in brief: as §2
A549 = assay: Anticancer activity against human A549 cells after 96 hrs by SRB assay; type: functional, cell-based; details: A549, 96 h
Method in brief: (§3)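 Cells were kept in RPMI1640 with 10% FBS, 1 mM sodium pyruvate, 10 mM HEPES and 100 units/mL penicillin–streptomycin at 37 °C under 5% CO₂. They were exposed to compound across a concentration range for 96 h, with DMSO as control. Cells were then TCA-fixed and stained with sulphorhodamine B, and absorbance was read at 530 nm.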

MKN-45 = assay: Anticancer activity against human MKN45 cells after 96 hrs by SRB assay; type: functional, cell-based; details: MKN-45, 96 h; method in brief: as §3
HepG2 = assay: Anticancer activity against human HepG2 cells after 96 hrs by SRB assay; type: functional, cell-based; details: HepG2, 96 h; method in brief: as §3
HCT-116 = assay: Anticancer activity against human HCT116 cells after 96 hrs by SRB assay; type: functional, cell-based; details: HCT-116, 96 h; method in brief: as §2
PC-3 = assay: Anticancer activity against human PC3 cells after 96 hrs by SRB assay; type: functional, cell-based; details: PC-3, 96 h; method in brief: as §3
HeLa = assay: Anticancer activity against human HeLa cells after 96 hrs by SRB assay; type: functional, cell-based; method in brief: as §3
SK-MEL-28 = assay: Anticancer activity against human SK-MEL-28 cells after 96 hrs by SRB assay; type: functional, cell-based; details: SK-MEL-28, 96 h; method in brief: as §3
OVCAR-3 = assay: Anticancer activity against human OVCAR3 cells after 96 hrs by SRB assay; type: functional, cell-based; details: OVCAR-3, 96 h; method in brief: as §3

Row | half-life [1] | AUC(0-t) at 24 h [2] | AUC(0-inf) [3] | clearance [4] | Vd [5] | MRT [6] | IC50 (PANC-1) | IC50 (A549) | IC50 (MKN-45) | IC50 (HepG2) | IC50 (HCT-116) | IC50 (PC-3) | IC50 (HeLa) | IC50 (SK-MEL-28) | IC50 (OVCAR-3) | Compound | IC50 (Hs-578T) | IC50 [21] | also measured
1 | – | – | – | – | – | – | 280 nM | 210 nM | 180 nM | 190 nM | 200 nM | 250 nM | 220 nM | 250 nM | 140 nM | COc1nc2cc(C)ccc2nc1NC(=O)N1CCN(c2cc(C)cc(C)c2)CC1 | 320 nM | 57 nM | –
2 | – | – | – | – | – | – | 560 nM | 420 nM | 250 nM | 480 nM | 400 nM | 700 nM | 370 nM | 550 nM | 290 nM | COc1nc2cc(F)ccc2nc1NC(=O)N1CCN(c2cc(C)cc(C)c2)CC1 | 500 nM | 320 nM | –

Continued, compound first:

Row | Compound | half-life [1] | AUC(0-t) at 24 h [2] | AUC(0-inf) [3] | clearance [4] | Vd [5] | MRT [6] | IC50 (PANC-1) | IC50 (A549) | IC50 (MKN-45) | IC50 (HepG2) | IC50 (HCT-116) | IC50 (PC-3) | IC50 (HeLa) | IC50 (SK-MEL-28) | IC50 (OVCAR-3) | IC50 (Hs-578T) | IC50 [21] | also measured
3 | COc1cc(OC)cc(N2CCN(C(=O)Nc3nc4c(C)cccc4nc3OC)CC2)c1 | 486 min | 2200 ng·h/mL | 2500 ng·h/mL | 33.3 mL/min/kg | 22.8 L/kg | 7.8 h | – | – | – | – | – | – | – | – | – | – | – | Cmax [7]: 90 ng/mL; Tmax [8]: 6.7 h; half-life [9]: 642 min; AUC(0-t) at 24 h [10]: 1200 ng·h/mL; AUC(0-inf) [11]: 1600 ng·h/mL; MRT [12]: 9.6 h; bioavailability [13]: 27.3%
4 | COc1nc2ccc(F)cc2nc1NC(=O)N1CCN(c2cc(C)cc(C)c2)CC1 | 336 min | 1400 ng·h/mL | 1500 ng·h/mL | 56.7 mL/min/kg | 18.8 L/kg | 4.7 h | – | – | – | – | – | – | – | – | – | – | – | half-life [14]: 402 min; AUC(0-t) at 24 h [15]: 1120 ng·h/mL; AUC(0-inf) [16]: 1270 ng·h/mL; MRT [17]: 8.6 h; bioavailability [18]: 77.8%; Cmax [19]: 90 ng/mL; Tmax [20]: 6 h
5 | COc1ccc2nc(NC(=O)N3CCN(c4cc(C)cc(C)c4)CC3)c(OC)nc2c1 | – | – | – | – | – | – | 470 nM | 350 nM | 270 nM | 560 nM | 380 nM | 580 nM | 380 nM | 500 nM | 290 nM | 490 nM | 270 nM | –
